Laboratory results reported in ChEMBL document CHEMBL1135248, “Synthesis and evaluation of pseudopeptide analogues of a specific CXCR4 inhibitor, T140: the insertion of an (E)-alkene dipeptide isostere into the betaII'-turn moiety” (Bioorg Med Chem Lett, 2002).
Where “and” joins values, the source holds several entries; their conditions need not be identical. Identical values can stand only once.

Experiments:
MT4 [1] = test: Anti-HIV activity based on the protection against HIV-induced cytopathogenicity in MT-4 cells using MTT method; type: functional, cell-based, Homo sapiens
Procedure, shortened: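 MT-4 cells challenged with the X4 strain HIV-1 IIIB. Protection from virus-induced cytopathogenicity was read by the MTT method, and EC50 was derived. Values are the mean of at least three experiments.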

MT4 [2] = test: Cytotoxicity based on the reduction of the viability of mock-infected MT-4 cells using the MTT method; type: functional, Homo sapiens
Procedure, shortened: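 Mock-infected MT-4 cells were exposed to compound. Loss of viability was read by the MTT method, and CC50 was derived. Values are the mean of at least three experiments.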

[3] = Selectivity index (SI) is determined as the ratio of CC50/EC50; type: functional
Procedure, shortened: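 Ratio of CC50 to EC50, both taken from MTT read-outs in MT-4 cells: mock-infected cells for CC50 and HIV-1 IIIB-infected cells for EC50. Each value is the mean of at least three experiments.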

[4] = target: T1, C-X-C chemokine receptor type 4 (Homo sapiens, UniProt P61073); test: (§1) Inhibitory activity based on the inhibition of [Ca2+] mobilization induced by human SDF-1alpha stimulation through CXCR4
Procedure, shortened: (§2)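 CHO cells transfected with CXCR4 were loaded with Fura-2-AM for 1–2 h and then pretreated with analogue. Recombinant human SDF-1α was added 3 min later. [Ca2+]i rise was measured spectrofluorometrically by a modified Fura-2 method, and IC50 was derived from inhibition of mobilization. Values are the mean of two experiments.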

[5] = target: T1, C-X-C chemokine receptor type 4; test: as §1; procedure, shortened: as §2; remark: listed apart in the source

T1 sequence (P61073 whole entry): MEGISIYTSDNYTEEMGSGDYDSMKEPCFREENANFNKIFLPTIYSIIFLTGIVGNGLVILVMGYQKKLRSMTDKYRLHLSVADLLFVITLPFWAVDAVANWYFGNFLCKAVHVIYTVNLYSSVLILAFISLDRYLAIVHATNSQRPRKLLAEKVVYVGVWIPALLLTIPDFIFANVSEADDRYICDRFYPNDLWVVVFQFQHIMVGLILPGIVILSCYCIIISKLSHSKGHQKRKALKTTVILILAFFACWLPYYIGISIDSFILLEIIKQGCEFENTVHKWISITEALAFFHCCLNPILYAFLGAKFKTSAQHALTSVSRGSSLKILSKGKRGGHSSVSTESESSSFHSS

## Nc1ccn([C@H]2CC[C@@H](CO)O2)c(=O)n1 [ZALCITABINE]
MT4 [1]; Homo sapiens, MT4
  EC50: 33 nM
MT4 [2]; Homo sapiens, MT4
  CC50: 48 µM
[3]
  SI: 1500

## Cc1cn([C@H]2C[C@H](N=[N+]=[N-])[C@@H](CO)O2)c(=O)[nH]c1=O [ZIDOVUDINE]
MT4 [1]; Homo sapiens, MT4
  EC50: 0.3 nM
MT4 [2]; Homo sapiens, MT4
  CC50: 12 µM
[3]
  SI: 35000

## C[C@H]1/C=C\[C@@H](CCCCN)NC(=O)[C@H](CCCCN)NC(=O)[C@H](CCCN=C(N)N)NC(=O)[C@H](Cc2ccc(O)cc2)NC(=O)[C@@H](NC(=O)[C@H](CSCc2ccccc2)NC(=O)[C@H](CCCN=C(N)N)NC(=O)[C@@H](N)CCCN=C(N)N)CSSC[C@@H](C(=O)N[C@@H](CCCN=C(N)N)C(N)=O)NC(=O)[C@H](CCCNC(N)=O)NC(=O)[C@H](CCCN=C(N)N)NC(=O)[C@H](Cc2ccc(O)cc2)NC1=O [listing 1 of 2 here]
MT4 [2]
  CC50: 59 µM
MT4 [2]; Homo sapiens, MT4
  CC50: 54 µM

## C[C@H]1/C=C\[C@@H](CCCCN)NC(=O)[C@H](CCCCN)NC(=O)[C@@H](CCCN=C(N)N)NC(=O)[C@H](Cc2ccc(O)cc2)NC(=O)[C@@H](NC(=O)[C@H](CSCc2ccccc2)NC(=O)[C@H](CCCN=C(N)N)NC(=O)[C@@H](N)CCCN=C(N)N)CSSC[C@@H](C(=O)N[C@@H](CCCN=C(N)N)C(N)=O)NC(=O)C(CCCNC(N)=O)NC(=O)[C@@H](CCCN=C(N)N)NC(=O)[C@H](Cc2ccc(O)cc2)NC1=O (stereo partly specified)
[3]
  SI: 810 and 1300

## C[C@H]1/C=C\[C@@H](CCCCN)NC(=O)[C@H](CCCCN)NC(=O)[C@@H](CCCN=C(N)N)NC(=O)[C@H](Cc2ccc(O)cc2)NC(=O)[C@@H](NC(=O)[C@H](Cc2c[nH]c3ccccc23)NC(=O)[C@H](CCCN=C(N)N)NC(=O)[C@@H](N)CCCN=C(N)N)CSSC[C@@H](C(=O)N[C@@H](CCCN=C(N)N)C(=O)O)NC(=O)C(CCCNC(N)=O)NC(=O)[C@@H](CCCN=C(N)N)NC(=O)[C@H](Cc2ccc(O)cc2)NC1=O (stereo partly specified)
[3]
  SI: > 78000

## C[C@H]1/C=C\[C@@H](CCCCN)NC(=O)[C@H](CCCCN)NC(=O)[C@H](CCCN=C(N)N)NC(=O)[C@H](Cc2ccc(O)cc2)NC(=O)[C@@H](NC(=O)[C@H](Cc2ccc3ccccc3c2)NC(=O)[C@H](CCCN=C(N)N)NC(=O)[C@@H](N)CCCN=C(N)N)CSSC[C@@H](C(=O)N[C@@H](CCCN=C(N)N)C(N)=O)NC(=O)[C@H](CCCNC(N)=O)NC(=O)[C@H](CCCN=C(N)N)NC(=O)[C@H](Cc2ccc(O)cc2)NC1=O [listing 1 of 2 here]
MT4 [1]; mt4
  EC50: 4.7 nM and 1.9 nM
[4]
  IC50: 10 nM
[5]
  IC50: 5 nM

## C[C@H]1/C=C\[C@@H](CCCCN)NC(=O)[C@H](CCCCN)NC(=O)[C@H](CCCN=C(N)N)NC(=O)[C@H](Cc2ccc(O)cc2)NC(=O)[C@@H](NC(=O)[C@H](Cc2c[nH]c3ccccc23)NC(=O)[C@H](CCCN=C(N)N)NC(=O)[C@@H](N)CCCN=C(N)N)CSSC[C@@H](C(=O)N[C@@H](CCCN=C(N)N)C(N)=O)NC(=O)[C@H](CCCNC(N)=O)NC(=O)[C@H](CCCN=C(N)N)NC(=O)[C@H](Cc2ccc(O)cc2)NC1=O [listing 1 of 2 here]
MT4 [2]
  CC50: 58 µM
MT4 [2]; Homo sapiens, MT4
  CC50: 56 µM

## C[C@H]1/C=C\[C@@H](CCCCN)NC(=O)[C@H](CCCCN)NC(=O)[C@H](CCCN=C(N)N)NC(=O)[C@H](Cc2ccc(O)cc2)NC(=O)[C@@H](NC(=O)[C@H](Cc2c[nH]c3ccccc23)NC(=O)[C@H](CCCN=C(N)N)NC(=O)[C@@H](N)CCCN=C(N)N)CSSC[C@@H](C(=O)N[C@@H](CCCN=C(N)N)C(=O)O)NC(=O)[C@H](CCCNC(N)=O)NC(=O)[C@H](CCCN=C(N)N)NC(=O)[C@H](Cc2ccc(O)cc2)NC1=O
MT4 [2]; Homo sapiens, MT4
  CC50: 100 µM

## C[C@H]1/C=C\[C@@H](CCCCN)NC(=O)[C@H](CCCCN)NC(=O)[C@H](CCCN=C(N)N)NC(=O)[C@H](Cc2ccc(O)cc2)NC(=O)[C@@H](NC(=O)[C@H](CSCc2ccccc2)NC(=O)[C@H](CCCN=C(N)N)NC(=O)[C@@H](N)CCCN=C(N)N)CSSC[C@@H](C(=O)N[C@@H](CCCN=C(N)N)C(N)=O)NC(=O)[C@H](CCCNC(N)=O)NC(=O)[C@H](CCCN=C(N)N)NC(=O)[C@H](Cc2ccc(O)cc2)NC1=O [listing 2 of 2 here]
MT4 [1]; Homo sapiens, MT4
  EC50: 67 nM
MT4 [1]; mt4
  EC50: 45 nM
[4]
  IC50: 36 nM

## C[C@H]1/C=C\[C@@H](CCCCN)NC(=O)[C@H](CCCCN)NC(=O)[C@@H](CCCN=C(N)N)NC(=O)[C@H](Cc2ccc(O)cc2)NC(=O)[C@@H](NC(=O)[C@H](Cc2ccc3ccccc3c2)NC(=O)[C@H](CCCN=C(N)N)NC(=O)[C@@H](N)CCCN=C(N)N)CSSC[C@@H](C(=O)N[C@@H](CCCN=C(N)N)C(N)=O)NC(=O)C(CCCNC(N)=O)NC(=O)[C@@H](CCCN=C(N)N)NC(=O)[C@H](Cc2ccc(O)cc2)NC1=O (stereo partly specified)
[3]
  SI: 12000 and 31000

## C[C@H]1/C=C\[C@@H](CCCCN)NC(=O)[C@H](CCCCN)NC(=O)[C@H](CCCN=C(N)N)NC(=O)[C@H](Cc2ccc(O)cc2)NC(=O)[C@@H](NC(=O)[C@H](Cc2c[nH]c3ccccc23)NC(=O)[C@H](CCCN=C(N)N)NC(=O)[C@@H](N)CCCN=C(N)N)CSSC[C@@H](C(=O)N[C@@H](CCCN=C(N)N)C(N)=O)NC(=O)[C@H](CCCNC(N)=O)NC(=O)[C@H](CCCN=C(N)N)NC(=O)[C@H](Cc2ccc(O)cc2)NC1=O [listing 2 of 2 here]
MT4 [1]; Homo sapiens, MT4
  EC50: 3.7 nM
MT4 [1]; mt4
  EC50: 2.9 nM
[5]
  IC50: 5 nM

## C[C@H]1/C=C\[C@@H](CCCCN)NC(=O)[C@H](CCCCN)NC(=O)[C@@H](CCCN=C(N)N)NC(=O)[C@H](Cc2ccc(O)cc2)NC(=O)[C@@H](NC(=O)[C@H](Cc2c[nH]c3ccccc23)NC(=O)[C@H](CCCN=C(N)N)NC(=O)[C@@H](N)CCCN=C(N)N)CSSC[C@@H](C(=O)N[C@@H](CCCN=C(N)N)C(N)=O)NC(=O)C(CCCNC(N)=O)NC(=O)[C@@H](CCCN=C(N)N)NC(=O)[C@H](Cc2ccc(O)cc2)NC1=O (stereo partly specified)
[3]
  SI: 15000 and 20000

## C[C@H]1/C=C\[C@@H](CCCCN)NC(=O)[C@H](CCCCN)NC(=O)[C@H](CCCN=C(N)N)NC(=O)[C@H](Cc2ccc(O)cc2)NC(=O)[C@@H](NC(=O)[C@H](CSC23C[C@H]4C[C@@H](C2)C[C@@H](C3)C4)NC(=O)[C@H](CCCN=C(N)N)NC(=O)[C@@H](N)CCCN=C(N)N)CSSC[C@@H](C(=O)N[C@@H](CCCN=C(N)N)C(N)=O)NC(=O)[C@H](CCCNC(N)=O)NC(=O)[C@H](CCCN=C(N)N)NC(=O)[C@H](Cc2ccc(O)cc2)NC1=O [listing 1 of 2 here]
MT4 [1]; mt4
  EC50: 7.1 nM and 17 nM
[4]
  IC50: 170 nM

## C[C@H]1/C=C\[C@@H](CCCCN)NC(=O)[C@H](CCCCN)NC(=O)[C@@H](CCCN=C(N)N)NC(=O)[C@H](Cc2ccc(O)cc2)NC(=O)[C@@H](NC(=O)[C@H](CSC23C[C@H]4C[C@@H](C2)C[C@@H](C3)C4)NC(=O)[C@H](CCCN=C(N)N)NC(=O)[C@@H](N)CCCN=C(N)N)CSSC[C@@H](C(=O)N[C@@H](CCCN=C(N)N)C(N)=O)NC(=O)C(CCCNC(N)=O)NC(=O)[C@@H](CCCN=C(N)N)NC(=O)[C@H](Cc2ccc(O)cc2)NC1=O (stereo partly specified)
[3]
  SI: 6900 and 3300

## C[C@H]1/C=C\[C@@H](CCCCN)NC(=O)[C@H](CCCCN)NC(=O)[C@@H](CCCN=C(N)N)NC(=O)[C@H](Cc2ccc(O)cc2)NC(=O)[C@@H](NC(=O)[C@H](Cc2ccc3ccccc3c2)NC(=O)[C@H](CCCN=C(N)N)NC(=O)[C@@H](N)CCCN=C(N)N)CSSC[C@@H](C(=O)N[C@@H](CCCN=C(N)N)C(=O)O)NC(=O)C(CCCNC(N)=O)NC(=O)[C@@H](CCCN=C(N)N)NC(=O)[C@H](Cc2ccc(O)cc2)NC1=O (stereo partly specified)
[3]
  SI: > 220000 and 140000

## C[C@H]1/C=C\[C@@H](CCCCN)NC(=O)[C@H](CCCCN)NC(=O)[C@H](CCCNC(=N)N)NC(=O)[C@H](Cc2ccc(O)cc2)NC(=O)[C@@H](NC(=O)[C@H](Cc2ccc3ccccc3c2)NC(=O)[C@H](CCCNC(=N)N)NC(=O)[C@@H](N)CCCN=C(N)N)CSSC[C@@H](C(=O)N[C@@H](CCCNC(=N)N)C(=O)O)NC(=O)[C@H](CCCNC(N)=O)NC(=O)[C@H](CCCNC(=N)N)NC(=O)[C@H](Cc2ccc(O)cc2)NC1=O
[4]
  IC50: 7.3 nM
[5]
  IC50: 6.9 nM

## C[C@H]1/C=C\[C@@H](CCCCN)NC(=O)[C@H](CCCCN)NC(=O)[C@H](CCCN=C(N)N)NC(=O)[C@H](Cc2ccc(O)cc2)NC(=O)[C@@H](NC(=O)[C@H](CSC23C[C@H]4C[C@@H](C2)C[C@@H](C3)C4)NC(=O)[C@H](CCCN=C(N)N)NC(=O)[C@@H](N)CCCN=C(N)N)CSSC[C@@H](C(=O)N[C@@H](CCCN=C(N)N)C(N)=O)NC(=O)[C@H](CCCNC(N)=O)NC(=O)[C@H](CCCN=C(N)N)NC(=O)[C@H](Cc2ccc(O)cc2)NC1=O [listing 2 of 2 here]
MT4 [2]
  CC50: 57 µM
MT4 [2]; Homo sapiens, MT4
  CC50: 49 µM

## C[C@H]1/C=C\[C@@H](CCCCN)NC(=O)[C@H](CCCCN)NC(=O)[C@H](CCCN=C(N)N)NC(=O)[C@H](Cc2ccc(O)cc2)NC(=O)[C@@H](NC(=O)[C@H](Cc2ccc3ccccc3c2)NC(=O)[C@H](CCCN=C(N)N)NC(=O)[C@@H](N)CCCN=C(N)N)CSSC[C@@H](C(=O)N[C@@H](CCCN=C(N)N)C(=O)O)NC(=O)[C@H](CCCNC(N)=O)NC(=O)[C@H](CCCN=C(N)N)NC(=O)[C@H](Cc2ccc(O)cc2)NC1=O [listing 1 of 2 here]
MT4 [1]; mt4
  EC50: < 0.3 nM and 1.9 nM

## C[C@H]1/C=C\[C@@H](CCCCN)NC(=O)[C@H](CCCCN)NC(=O)[C@H](CCCN=C(N)N)NC(=O)[C@H](Cc2ccc(O)cc2)NC(=O)[C@@H](NC(=O)[C@H](Cc2ccc3ccccc3c2)NC(=O)[C@H](CCCN=C(N)N)NC(=O)[C@@H](N)CCCN=C(N)N)CSSC[C@@H](C(=O)N[C@@H](CCCN=C(N)N)C(N)=O)NC(=O)[C@H](CCCNC(N)=O)NC(=O)[C@H](CCCN=C(N)N)NC(=O)[C@H](Cc2ccc(O)cc2)NC1=O [listing 2 of 2 here]
MT4 [2]
  CC50: 58 µM
MT4 [2]; Homo sapiens, MT4
  CC50: 57 µM

## C[C@H]1/C=C\[C@@H](CCCCN)NC(=O)[C@H](CCCCN)NC(=O)[C@H](CCCN=C(N)N)NC(=O)[C@H](Cc2ccc(O)cc2)NC(=O)[C@@H](NC(=O)[C@H](Cc2ccc3ccccc3c2)NC(=O)[C@H](CCCN=C(N)N)NC(=O)[C@@H](N)CCCN=C(N)N)CSSC[C@@H](C(=O)N[C@@H](CCCN=C(N)N)C(=O)O)NC(=O)[C@H](CCCNC(N)=O)NC(=O)[C@H](CCCN=C(N)N)NC(=O)[C@H](Cc2ccc(O)cc2)NC1=O [listing 2 of 2 here]
MT4 [2]
  CC50: 67 µM and 270 µM
